Values after ≈ are worked out from the molar mass of the structure shown. Active and inactive are the calls of the source. No cut-off for these calls is given here.
Legend:
[1] = test system: Escherichia coli; assay: Antibacterial activity against Escherichia coli at 10 ug/disk by disk diffusion assay; assay type: functional, organism-based
Outline: (§1)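 Sample solution dried onto 6-mm filter-paper disks, which are laid on seeded agar Petri dishes and incubated.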

[2] = test system: Amorphotheca resinae; assay: Antifungal activity against Cladosporium resinae 10100 at 100 units/disk by disk diffusion assay; assay type: functional, organism-based; outline: as §1
[3] = test system: Trichophyton mentagrophytes; assay: Antifungal activity against Trichophyton mentagrophytes 10100 at 100 units/disk by disk diffusion assay; assay type: functional, organism-based; outline: as §1
[4] = test system: Candida albicans; assay: Antifungal activity against Candida albicans 10261 by tube assay method; assay type: functional
Outline: (§2)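 MIC by standard tube dilution assay. Minimum fungicidal concentration is also reported in µg/ml.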

[5] = test system: Trichophyton mentagrophytes; assay: Antifungal activity against Trichophyton mentagrophytes 10100 by tube assay method; assay type: functional; outline: as §2
[6] = test system: Candida albicans; assay: Antifungal activity against Candida albicans 10261 at 60 ug/disk by disk diffusion assay; assay type: functional; settings: for zone of inhibition at 60 µg/disc: read-out: IZ
Outline: (§3)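 Sample solution dried onto 6-mm filter paper disks at the stated loading. Disks placed on agar plates seeded with the test organism, then incubated. Read-out is the width of the inhibition zone around the disk, in mm.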

[7] = test system: Amorphotheca resinae; assay: Antifungal activity against Cladosporium resinae 10100 at 60 ug/disk by disk diffusion assay; assay type: functional; settings: for zone of inhibition at 60 µg/disc: read-out: IZ; outline: as §3
[8] = test system: Amorphotheca resinae; assay: Antifungal activity against Cladosporium resinae 10100 at 300 ug/disk by disk diffusion assay; assay type: functional, organism-based; outline: as §3
[9] = test system: Candida albicans; assay: Antifungal activity against Candida albicans 10261 at 300 ug/disk by disk diffusion assay; assay type: functional; settings: for zone of inhibition at 300 µg/disc: read-out: IZ; outline: as §3
[10] = test system: Escherichia coli; assay: Antibacterial activity against Escherichia coli at 60 ug/disk by disk diffusion assay; assay type: functional, organism-based; outline: as §3
[11] = test system: P388; assay: Cytotoxicity against mouse P388 cells after 72 hrs by MTT assay; assay type: functional, cell-based; settings: P388, 72 h
Outline: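 P-388 murine leukemia cells incubated 72 h with a 2-fold dilution series of sample. Growth read by MTT tetrazolium staining absorbance. IC50 (µg/ml) is the concentration reducing growth to 50% of a solvent control.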

[12] = test system: Trichophyton mentagrophytes; assay: Antifungal activity against Trichophyton mentagrophytes 10100 at 300 ug/disk by disk diffusion assay; assay type: functional; settings: for zone of inhibition at 300 µg/disc: read-out: IZ; outline: as §3
[13] = test system: Bacillus subtilis; assay: Antibacterial activity against Bacillus subtilis at 300 ug/disk by disk diffusion assay; assay type: functional; settings: for zone of inhibition at 300 µg/disc: read-out: IZ; outline: as §3
[14] = Cytotoxicity against african green monkey BSC cells at 60 ug/mL after 24 hrs; assay type: cell-based; settings: chlorocebus aethiops
Outline: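 Sample on 6-mm filter paper disks placed directly on BSC-1 monkey kidney cells, incubated 24 h, examined by inverted microscope. Cytotoxic zone scored as +, ++, +++ or whole well.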

[15] = test system: Trichophyton mentagrophytes; assay: Antifungal activity against Trichophyton mentagrophytes 10100 at 60 ug/disk by disk diffusion assay; assay type: functional; settings: for zone of inhibition at 60 µg/disc: read-out: IZ; outline: as §3
[16] = test system: Bacillus subtilis; assay: Antibacterial activity against Bacillus subtilis at 60 ug/disk by disk diffusion assay; assay type: functional; settings: for zone of inhibition at 60 µg/disc: read-out: IZ; outline: as §3
[17] = test system: Bacillus subtilis; assay: Antibacterial activity against Bacillus subtilis at 12 ug/disk by disk diffusion assay; assay type: functional; settings: read-out: IZ; outline: as §3
[18] = test system: Trichophyton mentagrophytes; assay: Antifungal activity against Trichophyton mentagrophytes 10100 at 2.4 ug/disk by disk diffusion assay; assay type: functional; settings: for zone of inhibition at 2.4 µg/disc: read-out: IZ; outline: as §3
[19] = test system: Candida albicans; assay: Antifungal activity against Candida albicans 10261 at 2.4 ug/disk by disk diffusion assay; assay type: functional, organism-based; outline: as §3
[20] = test system: Bacillus subtilis; assay: Antibacterial activity against Bacillus subtilis at 2.4 ug/disk by disk diffusion assay; assay type: functional, organism-based; outline: as §3
[21] = test system: Trichophyton mentagrophytes; assay: Antifungal activity against Trichophyton mentagrophytes 10100 at 12 ug/disk by disk diffusion assay; assay type: functional; settings: read-out: IZ; outline: as §3
[22] = test system: Candida albicans; assay: Antifungal activity against Candida albicans 10261 at 12 ug/disk by disk diffusion assay; assay type: functional; settings: for zone of inhibition at 12 µg/disc: read-out: IZ; outline: as §3
[23] = test system: Bacillus subtilis; assay: Antibacterial activity against Bacillus subtilis at 30 ug/disk by disk diffusion assay; assay type: functional; settings: read-out: IZ; outline: as §3
[24] = test system: Gloeophyllum trabeum; assay: Antifungal activity against Gloeophyllum trabeum; assay type: functional, organism-based
[25] = test system: Poliovirus 1; assay: Antiviral activity against Poliovirus type 1 infected in african green monkey BSC cells assessed as inhibition of virus-induced cytopathic effect; assay type: functional, organism-based
Outline: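 Sample is dried onto 6-mm filter-paper disks and placed directly on BSC-1 (African green monkey kidney) cell monolayers. Cells are infected with Polio Type I (Pfizer vaccine strain) and incubated 24 h. Wells are examined by inverted microscope for a zone of viral and/or cytotoxic inhibition around the disk. Cytotoxicity is scored as zone size (+, ++, +++, whole well).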

[26] = test system: Postia placenta; assay: Antifungal activity against Poria placenta; assay type: functional, organism-based; settings: Rhodonia placenta
[27] = test system: Human alphaherpesvirus 1; assay: Antiviral activity against Herpes simplex virus type 1 ATCC VR 733 infected in african green monkey BSC cells assessed as inhibition of virus-induced cytopathic effect; assay type: functional, organism-based
Outline: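 Sample dried onto 6-mm filter paper disks placed directly on BSC-1 (African green monkey kidney) cell monolayers, which were infected with HSV type 1 (ATCC VR 733). After 24 h incubation, examined by inverted microscope. Zone of viral and/or cytotoxic inhibition around the disk recorded.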

[28] = test system: Pseudomonas aeruginosa; assay: […] aeruginosa at 60 ug/disk by disk diffusion assay; assay type: functional, organism-based; outline: as §3

| Compound | MFC [4] | MIC [4] | MFC [5] | MIC [5] | Activity [6] | Activity [7] | Activity [8] | Activity [9] | Activity [10] | IC50 [11] | Activity [12] | Activity [13] | Activity [14] | Activity [15] | Activity [16] | zone of inhibition at 60 µg/disc [15] | further results |
| --- | --- | --- | --- | --- | --- | --- | --- | --- | --- | --- | --- | --- | --- | --- | --- | --- | --- |
| GENTAMICIN |  |  |  |  |  |  |  |  |  |  |  |  |  |  |  |  | inhibition zone (IZ) [1]: 8 mm |
| NYSTATIN | 31.2 µg/mL | 31.2 µg/mL | 62.5 µg/mL | 62.5 µg/mL |  |  |  |  |  |  |  |  |  |  |  |  | inhibition zone (IZ) [2]: 10 mm; inhibition zone (IZ) [3]: 8 mm |
| COc1cccc(CCc2ccc(O[Si](C)(C)C(C)(C)C)cc2)c1 | > 1000 µg/mL | > 1000 µg/mL | > 1000 µg/mL | > 1000 µg/mL | inactive | inactive | inactive | inactive | inactive | > 25 µg/mL | inactive | inactive | Not Active | inactive | inactive |  |  |
| COc1cccc(/C=C/c2ccc(O[Si](C)(C)C(C)(C)C)cc2)c1 |  |  |  |  | inactive | inactive | inactive | inactive | inactive |  | inactive | inactive | Not Active | inactive | inactive |  |  |
| COc1cccc(/C=C/c2ccc(O)cc2)c1 [(E)-5-METHOXY-4'-STILBENOL] | 125 µg/mL (≈ 552 µM) | 31.2 µg/mL (≈ 138 µM) | 31.2 µg/mL (≈ 138 µM) | 31.2 µg/mL (≈ 138 µM) |  |  |  |  | inactive | 9.9 µg/mL (≈ 43.8 µM) |  |  |  |  |  | 6 mm | zone of inhibition at 12 µg/disc [17]: 2 mm; zone of inhibition at 60 µg/disc [6]: 2 mm; zone of inhibition at 60 µg/disc [7]: 2 mm; zone of inhibition at 300 µg/disc [9]: 7 mm; zone of inhibition at 300 µg/disc [12]: 10 mm; zone of inhibition at 300 µg/disc [13]: 6 mm; zone of inhibition at 2.4 µg/disc [18]: 2 mm; Activity [19]: inactive; Activity [20]: inactive; zone of inhibition at 12 µg/disc [21]: 8 mm; zone of inhibition at 60 µg/disc [16]: 4 mm; Activity [22]: inactive |
| COc1cccc(/C=C\c2ccc(O[Si](C)(C)C(C)(C)C)cc2)c1 |  |  |  |  | inactive | inactive | inactive | inactive | inactive |  | inactive | inactive | Not Active | inactive | inactive |  |  |
| O=C(N[C@H](CO)[C@H](O)c1ccc([N+](=O)[O-])cc1)C(Cl)Cl [CHLORAMPHENICOL] |  |  |  |  |  |  |  |  |  |  |  |  |  |  |  |  | zone of inhibition at 30 µg/disc [23]: 12 mm |
| Cc1cccc(O)c1 [METACRESOL] |  |  |  |  | inactive | inactive |  | inactive | inactive |  | inactive | inactive | Not Active |  | inactive | 2 mm |  |
| COc1cccc(/C=C\c2ccc(O)cc2)c1 | 62.5 µg/mL (≈ 276 µM) | 31.2 µg/mL (≈ 138 µM) | 15.6 µg/mL (≈ 69 µM) | 12.6 µg/mL (≈ 55.8 µM) |  |  |  |  |  | 16.3 µg/mL (≈ 72 µM) |  |  |  |  |  | 10 mm | zone of inhibition at 12 µg/disc [17]: 4 mm; zone of inhibition at 60 µg/disc [6]: 7 mm; zone of inhibition at 60 µg/disc [7]: 3 mm; zone of inhibition at 300 µg/disc [9]: 7 mm; zone of inhibition at 300 µg/disc [12]: 10 mm; zone of inhibition at 300 µg/disc [13]: 9 mm; zone of inhibition at 2.4 µg/disc [18]: 5 mm; Activity [19]: inactive; Activity [20]: inactive; zone of inhibition at 12 µg/disc [21]: 7 mm; zone of inhibition at 60 µg/disc [16]: 9 mm; zone of inhibition at 12 µg/disc [22]: 2 mm |
| CO[C@@]12[C@H](COC(N)=O)C3=C(C(=O)C(C)=C(N)C3=O)N1C[C@@H]1N[C@@H]12 [MITOMYCIN] |  |  |  |  |  |  |  |  |  | 0.02 µg/mL (≈ 0.0598 µM) |  |  |  |  |  |  |  |
| C(=C\c1ccccc1)/c1ccccc1 |  |  |  |  | inactive | inactive | inactive | inactive | inactive |  | inactive | inactive |  | inactive | inactive |  |  |
| COc1ccc(CCc2cccc(OC)c2)cc1 |  |  |  |  | inactive | inactive |  | inactive | inactive |  | inactive | inactive | Not Active | inactive | inactive |  |  |
| COc1cccc(CCc2ccc(O)cc2)c1 | 125 µg/mL (≈ 548 µM) | 125 µg/mL (≈ 548 µM) | 62.5 µg/mL (≈ 274 µM) | 62.5 µg/mL (≈ 274 µM) |  |  |  |  | inactive | > 25 µg/mL |  |  |  |  |  | 7 mm | zone of inhibition at 12 µg/disc [17]: 3 mm; zone of inhibition at 60 µg/disc [6]: 10 mm; zone of inhibition at 60 µg/disc [7]: 2 mm; zone of inhibition at 300 µg/disc [9]: 10 mm; zone of inhibition at 300 µg/disc [12]: 7 mm; IC50 [24]: 87 µg/mL (≈ 381 µM); zone of inhibition at 300 µg/disc [13]: 5 mm; Activity [18]: inactive; Activity [19]: inactive; Activity [25]: inactive; Activity [20]: inactive; zone of inhibition at 12 µg/disc [21]: 7 mm; IC50 [26]: 11 µg/mL (≈ 48.2 µM); Activity [27]: inactive; zone of inhibition at 60 µg/disc [16]: 5 mm; Activity [28]: inactive; zone of inhibition at 12 µg/disc [22]: 2 mm |
